Laboratory results as given in ChEMBL document CHEMBL1938293, “Molecular drug-organiser: synthesis, characterization and biological evaluation of penicillin V and/or nalidixic acid calixarene-based podands” (2011).
The source made the active and inactive calls. The rule behind the calls is not given here.

Assays:
Staphylococcus aureus [1] = experiment: Antibacterial activity against Staphylococcus aureus ATCC 25923 at 10 mg/mL after 24 hrs by disk diffusion assay; assay type: functional; conditions: ATCC 25923, 24 h, read-out: DIZ
Summary of the method: (§1)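 Disk diffusion on Mueller–Hinton agar per CLSI recommendations. Sterile 6 mm cellulose disks were impregnated with 20 μL of the DMSO solution at the stated concentration. Plates were incubated at 37 °C and growth-inhibition zone diameters were read at 24 h. Disks carrying DMSO alone served as solvent control.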

Staphylococcus aureus [2] = experiment: Antibacterial activity against Staphylococcus aureus ATCC 25923 at 10 mg/mL freshly prepared compound after 24 hrs by disk diffusion assay; assay type: functional; summary of the method: as §1
Enterococcus faecalis [3] = experiment: Antibacterial activity against Enterococcus faecalis ATCC 29212 at 10 mg/mL after 24 hrs by disk diffusion assay; assay type: functional, organism-based; summary of the method: as §1
Staphylococcus aureus [4] = experiment: Antibacterial activity against Staphylococcus aureus ATCC 29213 at 10 mg/mL after 24 hrs by disk diffusion assay; assay type: functional, organism-based; summary of the method: as §1
Escherichia coli [5] = experiment: Antibacterial activity against Escherichia coli ATCC 25922 at 10 mg/mL after 24 hrs by disk diffusion assay; assay type: functional, organism-based; summary of the method: as §1
Staphylococcus aureus [6] = experiment: Antibacterial activity against Staphylococcus aureus ATCC 25923 at 10 mg/mL 1 month old compound stored at 4 degree C after 24 hrs by disk diffusion assay; assay type: functional; conditions: ATCC 25923, 24 h, read-out: DIZ
Summary of the method: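 Disk diffusion on Mueller–Hinton agar per CLSI recommendations. The DMSO solution had been stored 1 month at 4 °C before use and was compared with a freshly prepared solution. Sterile 6 mm cellulose disks were impregnated with 20 μL. Plates were incubated at 37 °C and inhibition zone diameter was read at 24 h.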

Staphylococcus aureus [7] = experiment: Antibacterial activity against Staphylococcus aureus ATCC 25923 at 5 mg/mL after 24 hrs by disk diffusion assay; assay type: functional, organism-based; summary of the method: as §1
Staphylococcus aureus [8] = experiment: Antibacterial activity against Staphylococcus aureus ATCC 29213 at 5 mg/mL after 24 hrs by disk diffusion assay; assay type: functional, organism-based; summary of the method: as §1
Pseudomonas aeruginosa [9] = experiment: Antibacterial activity against Pseudomonas aeruginosa ATCC 27853 at 5 mg/mL after 24 hrs by disk diffusion assay; assay type: functional, organism-based; summary of the method: as §1
Enterococcus faecalis [10] = experiment: Antibacterial activity against Enterococcus faecalis ATCC 29212 at 5 mg/mL after 24 hrs by disk diffusion assay; assay type: functional, organism-based; summary of the method: as §1
Escherichia coli [11] = experiment: Antibacterial activity against Escherichia coli ATCC 25922 at 5 mg/mL after 24 hrs by disk diffusion assay; assay type: functional, organism-based; summary of the method: as §1
Staphylococcus aureus [12] = experiment: Antibacterial activity against Staphylococcus aureus ATCC 29213 at 5.8 mg/mL after 24 hrs by disk diffusion assay; assay type: functional, organism-based; summary of the method: as §1
Enterococcus faecalis [13] = experiment: Antibacterial activity against Enterococcus faecalis ATCC 29212 at 5.8 mg/mL after 24 hrs by disk diffusion assay; assay type: functional, organism-based; summary of the method: as §1
Staphylococcus aureus [14] = experiment: Antibacterial activity against Staphylococcus aureus ATCC 25923 at 2.53 mg/mL after 24 hrs by disk diffusion assay; assay type: functional, organism-based; summary of the method: as §1
Escherichia coli [15] = experiment: Antibacterial activity against Escherichia coli ATCC 25922 at 5.8 mg/mL after 24 hrs by disk diffusion assay; assay type: functional, organism-based; summary of the method: as §1
Staphylococcus aureus [16] = experiment: Antibacterial activity against Staphylococcus aureus ATCC 29213 at 2.53 mg/mL after 24 hrs by disk diffusion assay; assay type: functional, organism-based; summary of the method: as §1
Escherichia coli [17] = experiment: Antibacterial activity against Escherichia coli ATCC 25922 at 2.53 mg/mL after 24 hrs by disk diffusion assay; assay type: functional, organism-based; summary of the method: as §1
Pseudomonas aeruginosa [18] = experiment: Antibacterial activity against Pseudomonas aeruginosa ATCC 27853 at 2.53 mg/mL after 24 hrs by disk diffusion assay; assay type: functional, organism-based; summary of the method: as §1
Enterococcus faecalis [19] = experiment: Antibacterial activity against Enterococcus faecalis ATCC 29212 at 2.53 mg/mL after 24 hrs by disk diffusion assay; assay type: functional, organism-based; summary of the method: as §1
Staphylococcus aureus [20] = experiment: Antibacterial activity against Staphylococcus aureus ATCC 25923 at 5.8 mg/mL after 24 hrs by disk diffusion assay; assay type: functional, organism-based; summary of the method: as §1
Escherichia coli [21] = experiment: Antibacterial activity against Escherichia coli ATCC 25922 at 3.25 mg/mL after 24 hrs by disk diffusion assay; assay type: functional, organism-based; summary of the method: as §1
Pseudomonas aeruginosa [22] = experiment: Antibacterial activity against Pseudomonas aeruginosa ATCC 27853 at 3.25 mg/mL after 24 hrs by disk diffusion assay; assay type: functional, organism-based; summary of the method: as §1
Enterococcus faecalis [23] = experiment: Antibacterial activity against Enterococcus faecalis ATCC 29212 at 3.25 mg/mL after 24 hrs by disk diffusion assay; assay type: functional, organism-based; summary of the method: as §1
Staphylococcus aureus [24] = experiment: Antibacterial activity against Staphylococcus aureus ATCC 25923 at 3.25 mg/mL after 24 hrs by disk diffusion assay; assay type: functional, organism-based; summary of the method: as §1
Staphylococcus aureus [25] = experiment: Antibacterial activity against Staphylococcus aureus ATCC 29213 at 3.25 mg/mL after 24 hrs by disk diffusion assay; assay type: functional, organism-based; summary of the method: as §1
Enterococcus faecalis [26] = experiment: Antibacterial activity against Enterococcus faecalis ATCC 29212 at 1.88 mg/mL after 24 hrs by disk diffusion assay; assay type: functional, organism-based
Summary of the method: (§2)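 Disk diffusion on Mueller–Hinton agar, run per CLSI recommendations. Sterile 6 mm cellulose disks each carried 20 μL of a DMSO solution. Reference drugs were dosed to equal the maximum amount releasable from the calixarene podands. Disks with DMSO alone served as solvent controls. Plates were incubated at 37 °C, and growth-inhibition zone diameter (mm) was read at 24 h.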

Escherichia coli [27] = experiment: Antibacterial activity against Escherichia coli ATCC 25922 at 1.88 mg/mL after 24 hrs by disk diffusion assay; assay type: functional, organism-based; summary of the method: as §2
Staphylococcus aureus [28] = experiment: Antibacterial activity against Staphylococcus aureus ATCC 25923 at 1.88 mg/mL after 24 hrs by disk diffusion assay; assay type: functional, organism-based; summary of the method: as §2
Staphylococcus aureus [29] = experiment: Antibacterial activity against Staphylococcus aureus ATCC 29213 at 1.88 mg/mL after 24 hrs by disk diffusion assay; assay type: functional, organism-based; summary of the method: as §2
Pseudomonas aeruginosa [30] = experiment: Antibacterial activity against Pseudomonas aeruginosa ATCC 27853 at 1.88 mg/mL after 24 hrs by disk diffusion assay; assay type: functional, organism-based; summary of the method: as §2
Staphylococcus aureus [31] = experiment: Antibacterial activity against Staphylococcus aureus ATCC 29213 at 2.83 mg/mL after 24 hrs by disk diffusion assay; assay type: functional, organism-based; summary of the method: as §1
Staphylococcus aureus [32] = experiment: Antibacterial activity against Staphylococcus aureus ATCC 29213 at 1.25 mg/mL after 24 hrs by disk diffusion assay; assay type: functional, organism-based; summary of the method: as §1
Staphylococcus aureus [33] = experiment: Antibacterial activity against Staphylococcus aureus ATCC 25923 at 1.25 mg/mL after 24 hrs by disk diffusion assay; assay type: functional, organism-based; summary of the method: as §1
Staphylococcus aureus [34] = experiment: Antibacterial activity against Staphylococcus aureus ATCC 25923 at 2.83 mg/mL after 24 hrs by disk diffusion assay; assay type: functional, organism-based; summary of the method: as §1
Escherichia coli [35] = experiment: Antibacterial activity against Escherichia coli ATCC 25922 at 2.83 mg/mL after 24 hrs by disk diffusion assay; assay type: functional, organism-based; summary of the method: as §1
Enterococcus faecalis [36] = experiment: Antibacterial activity against Enterococcus faecalis ATCC 29212 at 1.25 mg/mL after 24 hrs by disk diffusion assay; assay type: functional, organism-based; summary of the method: as §1
Enterococcus faecalis [37] = experiment: Antibacterial activity against Enterococcus faecalis ATCC 29212 at 2.83 mg/mL after 24 hrs by disk diffusion assay; assay type: functional, organism-based; summary of the method: as §1
Pseudomonas aeruginosa [38] = experiment: Antibacterial activity against Pseudomonas aeruginosa ATCC 27853 at 2.83 mg/mL after 24 hrs by disk diffusion assay; assay type: functional, organism-based; summary of the method: as §1

## CCn1cc(C(=O)OCCCOc2c3cc(C(C)(C)C)cc2Cc2cc(C(C)(C)C)cc(c2O)Cc2cc(C(C)(C)C)cc(c2OCCCOC(=O)[C@@H]2N4C(=O)[C@@H](NC(=O)COc5ccccc5)[C@H]4SC2(C)C)Cc2cc(C(C)(C)C)cc(c2O)C3)c(=O)c2ccc(C)nc21
Staphylococcus aureus [1]
  zone of inhibition at 10000 µg/mL: 31.5 mm
Staphylococcus aureus [2]
  diameter of the inhibition zone (DIZ): 30 mm
Enterococcus faecalis [3]
  Activity: inactive
Staphylococcus aureus [4]
  Activity: inactive
Escherichia coli [5]
  Activity: inactive
Staphylococcus aureus [6]
  zone of inhibition at 10000 µg/mL: 35 mm

## CCn1cc(C(=O)OCCCOc2c3cc(C(C)(C)C)cc2Cc2cc(C(C)(C)C)cc(c2O)Cc2cc(C(C)(C)C)cc(c2OCCCOC(=O)c2cn(CC)c4nc(C)ccc4c2=O)Cc2cc(C(C)(C)C)cc(c2O)C3)c(=O)c2ccc(C)nc21
Staphylococcus aureus [7]
  Activity: inactive
Staphylococcus aureus [8]
  Activity: inactive
Pseudomonas aeruginosa [9]
  Activity: inactive
Enterococcus faecalis [10]
  Activity: inactive
Escherichia coli [11]
  Activity: inactive

## CC(C)(C)c1cc2c(O)c(c1)Cc1cc(C(C)(C)C)cc(c1OCCCOC(=O)[C@@H]1N3C(=O)[C@@H](NC(=O)COc4ccccc4)[C@H]3SC1(C)C)Cc1cc(C(C)(C)C)cc(c1O)Cc1cc(C(C)(C)C)cc(c1OCCCOC(=O)[C@@H]1N3C(=O)[C@@H](NC(=O)COc4ccccc4)[C@H]3SC1(C)C)C2
Staphylococcus aureus [12]
  Activity: inactive
Enterococcus faecalis [13]
  Activity: inactive
Staphylococcus aureus [14]
  Activity: inactive
Escherichia coli [15]
  Activity: inactive
Staphylococcus aureus [16]
  Activity: inactive
Escherichia coli [17]
  Activity: inactive
Pseudomonas aeruginosa [18]
  Activity: inactive
Enterococcus faecalis [19]
  Activity: inactive
Staphylococcus aureus [20]
  Activity: Active

## CC(C)(C)c1cc2c(O)c(c1)Cc1cc(C(C)(C)C)cc(c1OCCCO)Cc1cc(C(C)(C)C)cc(c1O)Cc1cc(C(C)(C)C)cc(c1OCCCO)C2
Escherichia coli [21]
  Activity: inactive
Pseudomonas aeruginosa [22]
  Activity: inactive
Enterococcus faecalis [23]
  Activity: inactive
Staphylococcus aureus [24]
  Activity: inactive
Staphylococcus aureus [25]
  Activity: inactive

## CCn1cc(C(=O)O)c(=O)c2ccc(C)nc21
Enterococcus faecalis [26]
  Activity: inactive
Escherichia coli [27]
  Activity: Active
Staphylococcus aureus [28]
  Activity: Active
Staphylococcus aureus [29]
  Activity: Active
Pseudomonas aeruginosa [30]
  Activity: inactive

## CC1(C)S[C@@H]2[C@H](NC(=O)COc3ccccc3)C(=O)N2[C@H]1C(=O)O
Staphylococcus aureus [31]
  Activity: Active
Staphylococcus aureus [32]
  Activity: Active
Staphylococcus aureus [33]
  Activity: Active
Staphylococcus aureus [34]
  Activity: Active
Escherichia coli [35]
  Activity: inactive
Enterococcus faecalis [36]
  Activity: Active
Enterococcus faecalis [37]
  Activity: inactive
Pseudomonas aeruginosa [38]
  Activity: inactive
